pIC50: −log10 of the molar value. Active and inactive are the calls of the source. No cut-off for these calls is given here.

In experiment [1] the test system is Rattus norvegicus. Briefly: Effective dose for apomorphine induced circling behavior was determined in rats after subcutaneous administration of the compound. Format: functional. The settings on record: sc.
Experiment [2] addresses T1, D(2) dopamine receptor (Rattus norvegicus, UniProt P61169). Put plainly: Neuroleptic activity in terms of [3H]spiroperidol binding to Dopamine receptor D2 in rat striatal membrane. Format: cell membranes. The method in brief:
(§1)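 Striatal membranes from male Sprague-Dawley rats (1.4 mg protein/mL) were used in 50 mM Tris-HCl pH 7.1 with 0.1% ascorbate, 10 μM pargyline, 120 mM NaCl, 5 mM KCl and 1 mM each of CaCl2 and MgCl2. Incubation was with […], 20 min at 37 °C. Nonspecific binding was defined by 10⁻⁶ M haloperidol, with filtration and scintillation counting.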

Experiment [3] has as its system Monkey. Briefly: Antagonist action in tail-flick antagonism vs morphine, in rhesus monkeys. Compound was injected subcutaneously. Format: functional. The conditions noted are these: Cercopithecidae, in Macaca mulatta, sc.
Experiment [4] deals with T2, Mu-type opioid receptor (Rattus norvegicus, UniProt P33535). Put plainly: Opioid activity in terms of inhibition of [3H]dihydromorphine binding to Opioid receptor mu 1 in rat brain membrane. Type of experiment: cell membranes. The method in brief:
(§2)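 Whole-brain membranes, cerebellum removed, from male Sprague-Dawley rats (1 mg protein/mL) in 50 mM Tris-HCl pH 7.4 were preincubated 60 min at 25 °C. [3H]dihydromorphine was added to a […], with varying drug concentrations, for 60 min at 25 °C. Nonspecific binding was defined by 10⁻⁵ M naloxone, with GF/B filtration and scintillation counting.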

Experiment [5] is filed under the species Rattus norvegicus. Briefly: Tail-flick assay was performed to determine antinociceptive profile of the compound. On the set-up: unit not given here. Type of experiment: functional.
The species entered for experiment [6] is Rattus norvegicus. Put plainly: Agonist/antagonist and antinociceptive profile was assessed in a hotplate assay. Format: functional.
The test system of experiment [7] is Rattus norvegicus. Briefly: Effective dose for apomorphine induced circling behavior was determined in rats after subcutaneous administration of the compound. Type of experiment: functional.
Experiment [8] concerns Rattus norvegicus. Briefly: Antagonist and antinociceptive profile was evaluated in a paraphenylquinone assay after subcutaneous injection. Format: functional.
For experiment [9], the system named is Monkey. Put plainly: Antagonist action in tail-flick antagonism vs morphine, in rhesus monkeys. Compound was injected subcutaneously; Not active. Format: functional, organism-based. The conditions noted are these: Cercopithecidae.
Experiment [10] relates to Monkey. Put plainly: Antagonist action in tail-flick antagonism vs morphine, in rhesus monkeys, compound was injected subcutaneously; Not Active. Format: functional, organism-based. The settings on record: Cercopithecidae.
The species named for experiment [11] is Rattus norvegicus. Briefly: Agonist/antagonist and antinociceptive profile was assessed in a hotplate assay.
The test system of experiment [12] is Rattus norvegicus. Put plainly: Antagonist and antinociceptive profile was evaluated in a paraphenylquinone assay after subcutaneous injection. The settings on record: sc.
Experiment [13] has as its target T1, D(2) dopamine receptor. Briefly: Neuroleptic activity in terms of [3H]spiroperidol binding to dopamine receptor D2 in rat striatal membrane. Type of experiment: cell membranes. An outline of the steps: as §1
Experiment [14] deals with T2, Mu-type opioid receptor. Briefly: Opioid activity in terms of inhibition of [3H]dihydromorphine binding to opioid receptor mu in rat brain membrane. Type of experiment: cell membranes. An outline of the steps:
as §2

The mark [15] stands for this setting: Rattus norvegicus, read-out: ED50.
Where [16] appears, read: Rattus norvegicus, sc, read-out: ED50.

T1 sequence (P61169 whole entry): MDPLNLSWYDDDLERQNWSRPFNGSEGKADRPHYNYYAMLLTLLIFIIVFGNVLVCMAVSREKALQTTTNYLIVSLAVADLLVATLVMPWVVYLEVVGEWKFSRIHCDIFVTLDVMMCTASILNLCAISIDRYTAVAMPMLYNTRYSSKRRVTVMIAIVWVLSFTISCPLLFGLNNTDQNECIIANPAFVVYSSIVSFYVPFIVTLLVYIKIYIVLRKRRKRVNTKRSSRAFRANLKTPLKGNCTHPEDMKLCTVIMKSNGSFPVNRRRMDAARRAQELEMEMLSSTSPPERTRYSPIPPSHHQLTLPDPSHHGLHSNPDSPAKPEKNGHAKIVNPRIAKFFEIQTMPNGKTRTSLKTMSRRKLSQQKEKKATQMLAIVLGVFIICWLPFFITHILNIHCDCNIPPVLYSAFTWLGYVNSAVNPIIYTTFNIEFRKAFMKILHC
T2 sequence (P33535 whole entry): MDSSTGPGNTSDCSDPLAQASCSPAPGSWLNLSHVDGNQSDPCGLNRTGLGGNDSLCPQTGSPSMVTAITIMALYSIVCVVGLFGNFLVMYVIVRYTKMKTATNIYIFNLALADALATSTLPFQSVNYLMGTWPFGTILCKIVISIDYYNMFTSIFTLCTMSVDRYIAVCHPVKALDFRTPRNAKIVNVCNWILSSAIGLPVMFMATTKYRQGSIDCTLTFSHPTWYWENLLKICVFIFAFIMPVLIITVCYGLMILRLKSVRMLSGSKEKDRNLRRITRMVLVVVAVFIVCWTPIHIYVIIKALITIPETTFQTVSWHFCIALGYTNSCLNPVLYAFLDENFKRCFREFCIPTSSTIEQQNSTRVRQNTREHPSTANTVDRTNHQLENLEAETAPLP

`O=C(CCCN1CCC(O)(c2ccc(Cl)cc2)CC1)c1ccc(F)cc1` [HALOPERIDOL] gave an ED50 with Rattus norvegicus [1] of 0.1 µmol/kg.
What is called pIC50 is −log10 of the IC50, conventionally taken in molar units. `CCC(=O)O[C@@]1(c2ccccc2)CCN(CCCC(=O)c2ccc(F)cc2)CC1C` (mixture of isomers): the figures for the pIC50 at D(2) dopamine receptor [2] and at Mu-type opioid receptor [4] were 7.27 and 8.02, respectively. In addition, the ED50 is above 60.8 µmol/kg in the experiment with Monkey [3], 1.6 µmol/kg in the experiment filed under Rattus norvegicus [6] (setting [15]), 3.9 µM/kg in the experiment on Rattus norvegicus [7] and 0.2 µmol/kg in the experiment on Rattus norvegicus [8] (setting [16]). For the same compound, the Activity in the experiment filed under Rattus norvegicus [5] is 1.7.
As for `CCC(=O)O[C@]1(c2ccccc2)CCN(CCCC(=O)c2ccc(F)cc2)C[C@H]1C`, at D(2) dopamine receptor [2], the pIC50 was 6.83. For the same compound, in the experiment with Monkey [9], the ED50 entry was “inactive”. Also, the Activity in the experiment filed under Rattus norvegicus [5] is on record as above 60.8. For the same compound, the ED50 in the experiment filed under Rattus norvegicus [6] (setting [15]) was above 72.9 µmol/kg; in the experiment with Rattus norvegicus [7] (setting [16]), above 12 µmol/kg; in the experiment on Rattus norvegicus [8] (setting [16]), 2.9 µmol/kg.
As to `CN1CC[C@]23c4c5ccc(O)c4O[C@H]2[C@@H](O)C=C[C@H]3[C@H]1C5` [MORPHINE], in the experiment with Monkey [10], the ED50 result was “inactive”. In the experiment filed under Rattus norvegicus [5], this compound came in with an Activity of 10.6. For the same compound, the ED50 stood at 2.9 µmol/kg in the experiment filed under Rattus norvegicus [11] and 0.4 µmol/kg with Rattus norvegicus [12].
Regarding `CCC(=O)O[C@@]1(c2ccccc2)CCN(CCCC(=O)c2ccc(F)cc2)CC1C` (single isomer, unassigned; (+)), the pIC50 was 7.36 on D(2) dopamine receptor [13] and 8.21 at Mu-type opioid receptor [14]. This compound also showed an Activity in the experiment filed under Rattus norvegicus [5] of 0.8. The ED50 in the experiment filed under Rattus norvegicus [6] is 0.9 µM/kg; in the experiment with Rattus norvegicus [7] it was 1.6 µM/kg; with Rattus norvegicus [8], 0.2 µM/kg.

(Values after ChEMBL document CHEMBL1125722 (J Med Chem, 1991).)
